Source: PubChem
Shown are actives, neighbours in structure and some others; about 2.9% of the full set was active somewhere.
Kir21 inh = inhibitors of mouse Kir2.1 inward-rectifier potassium channel; HEK293-Kir2.1, FluxOR thallium flux fluorescence; active compounds read low; 0.85% of 310,000 active; Inward rectifier potassium channel 2 (Mus musculus), P35561; B-score at 10 µM;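 active = fluorescence ratio B-score at or below minus 3 SD of library scores, with starting-brightness B-score within 2 SD, cut at about -4.2 in these data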;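 also: channel flux triggered by added potassium and thallium sulfate stimulus; B-score of peak minus minimum fluorescence over baseline after thallium stimulus; more negative B-score means stronger Kir2.1 block with less thallium influx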
Target sequence (P35561 whole entry, looked up): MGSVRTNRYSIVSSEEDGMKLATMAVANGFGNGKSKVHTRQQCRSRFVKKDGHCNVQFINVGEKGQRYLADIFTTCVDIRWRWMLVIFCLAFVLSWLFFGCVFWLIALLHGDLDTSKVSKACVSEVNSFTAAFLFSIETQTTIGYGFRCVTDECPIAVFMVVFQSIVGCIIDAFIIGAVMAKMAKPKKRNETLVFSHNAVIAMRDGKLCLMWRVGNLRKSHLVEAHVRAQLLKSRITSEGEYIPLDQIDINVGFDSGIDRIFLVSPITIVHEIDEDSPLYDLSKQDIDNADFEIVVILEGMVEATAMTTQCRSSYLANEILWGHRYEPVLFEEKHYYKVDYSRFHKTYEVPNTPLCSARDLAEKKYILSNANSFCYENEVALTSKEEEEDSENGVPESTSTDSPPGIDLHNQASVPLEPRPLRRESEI
TRPC4 inh = inhibitors of mouse TRPC4 channel, primary screen, Fluo4 calcium, HEK293 TRPC4beta/mu-opioid cells. Short transient receptor potential channel 4 (Mus musculus), Q9QUQ5. DAMGO-evoked Fluo4 calcium flux; active compounds read low. B-score at 10 µM. 0.39% of 300,000 active. AID 2247, 2010;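 active = B-score over 3 SD under the library average, no early fluorescence shift, positive overall ratio signal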
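Material: HEK293 cells with stable TRPC4beta plus mu-opioid receptor expression / Probe or stimulus: DAMGO in two steps, submaximal then maximal / Compound: single concentration per test compound / Technique: kinetic Fluo4 fluorescence imaging of calcium influx / Read-out: per-well B score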
TRPC6 activator = mouse TRPC6 channel activators, primary screen, cell-based, HEK293, membrane potential dye | 0.13% of 310,000 active | HEK293-TRPC6 membrane potential dye fluorescence; active compounds read high | B-score at 10 µM | Short transient receptor potential channel 6 (Mus musculus), Q61143;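 active = B-score of the integrated fluorescence ratio above library mean plus 3 SD, and starting fluorescence ratio within library mean plus 5 SD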;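 also: higher score means more depolarization so channel activation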
TRPC4 PAM = positive allosteric modulators of TRPC4, primary screen, cell-based, mouse TRPC4beta, HEK293 mu-opioid, Fluo-4 calcium; 0.42% of 310,000 active; AID 2227, 2009; DAMGO EC20, Fluo-4 Ca2+ flux; active compounds read high; Short transient receptor potential channel 4 (Mus musculus), Q9QUQ5; B-score at 10 µM;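 active = B-score of calcium response area above 5 SD of library B-scores, with initial fluorescence ratio within 5 SD of library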
TRPC4 agonist = activators of mouse TRPC4 channel, primary screen, Fluo4 calcium, HEK293 TRPC4beta/mu-opioid cells. B-score at 10 µM. 0.49% of 310,000 active. Fluo4 calcium fluorescence; active compounds read high. Short transient receptor potential channel 4 (Mus musculus), Q9QUQ5;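 active = B-score above 5 SD of library B-scores, and initial fluorescence ratio not above library mean plus 5 SD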;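 also: positive B-score marks a calcium rise read as TRPC4 activation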
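Material: HEK293 stable line with TRPC4beta plus mu-opioid receptor; technique: Fluo4 calcium-sensitive dye fluorescence, kinetic, 1 Hz baseline; timing: Fluo4 dye loading 45 min at room temperature, 110 s recording; controls: assay buffer as low control, maximal DAMGO as high control; read-out: integrated baseline-normalised fluorescence ratio, converted to per-well B score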
TRPC6 inhibitor = mouse TRPC6 channel inhibitors, primary screen, cell-based, HEK293, membrane potential dye. ACh-evoked depolarization; active compounds read low. AID 2553, 2010. B-score at 10 µM. Short transient receptor potential channel 6 (Mus musculus), Q61143. 1.1% of 310,000 active;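 active = B-score under library mean minus 3 SD, initial fluorescence not abnormally high, positive integrated signal ratio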;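 also: B-score derived from integrated fluorescence ratio over the kinetic read; more negative B-score means stronger inhibition of depolarization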
Of the large screens only hits and unclear results are named; the others gave an inactive call.

CN1CCN(S(=O)(=O)c2cc(Cl)c(Cl)cc2Cl)CC1	TRPC4 agonist 51
CCCCCOC(=O)NC1CCS(=O)(=O)C1 (stereo not drawn)	none
O=C(Nc1cccc(-c2cccc(F)c2)c1)C1CCN(Cc2ccco2)CC1	Kir21 inh -4.9
Nc1nonc1C(=O)NCCNC(=O)c1ccc(Cl)c(Cl)c1	none
COC(=O)/C=C1\SC(=NC(=O)c2ccc(C)cc2)NC1=O	none
Cc1cc(C)c(S(=O)(=O)N2CCN(S(=O)(=O)N3CCC(C)CC3)CC2)c(C)c1	none
Cc1cc(Br)cc(Br)c1OCC(=O)NNC(=O)Nc1ccccc1	none
CCCCCCCCCC[N+](C)(C)CC/C=C1/c2ccccc2Sc2ccc(Cl)cc21	none
c1ccc(-c2ccccc2OCCOCCN2CCCCC2)cc1	TRPC4 inh -5
Cc1cccn2c(=O)c3cc(C(N)=S)c(=N)n(CCCN4CCOCC4)c3nc12	none
CCN(Cc1ccccc1)C(=O)C1CCN(Cc2ccc(SC)cc2)CC1	none
CCN(Cc1ccccc1)CC(O)COC(c1ccc(OC)cc1)c1ccc(OC)cc1 (stereo not drawn)	Kir21 inh -8.8
C=CCCCCCCCCC(=O)Nc1ncccn1	none
O=C(CCNS(=O)(=O)c1ccccc1C(F)(F)F)N1CCN(S(=O)(=O)c2cccc(F)c2)CC1	none
CCC(C)[C@H](NC(=O)N1CCN(c2cccc(C(F)(F)F)c2)CC1)C(=O)OC (stereo partly drawn)	none
COP(=O)(OC)c1nc(-c2cccc3ccccc23)oc1N1CCCCC1	none
CCNC(=O)N1c2ccc(OCC)cc2C(C)=CC1(C)C	TRPC4 inh -7
CCN1CCN(c2ccc(S(=O)(=O)N3CCCCC3)cc2NC(=O)c2cccc(C)c2[N+](=O)[O-])CC1	TRPC4 agonist 132
CCCCN(CC)CCCNC(=O)c1cn(C)c2ccc(S(=O)(=O)N(C)C3CCCCC3)cc2c1=O	TRPC4 PAM 12
O=[N+]([O-])c1ccc(O)c(CN2CCCCCC2)c1	none
O=C(NC(=S)NNC(=O)c1cccs1)c1ccc(Br)o1	TRPC4 agonist 180
CC1(C)Nc2ccc(O)cc2-c2c1ssc2=S	Kir21 inh -12
CC(C)Cc1nc(N2CCN(C(=O)C(C)C)CC2)c(C#N)c2c1CCC2	TRPC4 PAM 25
COC(=O)c1c(SCC(=O)Nc2ccc(C)c(C)c2)nc(=O)[nH]c1C	none
COc1ccccc1CN1CCC(CNS(=O)(=O)c2cc(-c3onc(C)c3C)ccc2OC)CC1	none
COc1ccc(-n2cc(CNCc3cccnc3)c(-c3cccc(F)c3)n2)cc1	TRPC4 agonist 94
CC12CCC(=O)N1C(C(=O)Nc1cccc(F)c1)CS2 (stereo not drawn)	none
Cc1ccc(C(=O)NC(=S)NNC(=O)COc2ccccc2C)cc1	TRPC4 agonist 54
Cc1ccc(-c2csc(NC(=O)CSC3=NCCS3)n2)cc1	none
O=C1OCCN/C1=C\C(=O)c1ccccc1	TRPC4 PAM 14
O=C(O)C1C2CCC(CC2)C1C(=O)N1CCN(Cc2ccc(F)cc2)CC1 (stereo not drawn)	TRPC4 agonist 87
COc1ccc(CC(=O)Nc2ccccc2N2CCCC2)cc1OC	Kir21 inh -4.5
CC(=O)c1ccc(OCC(O)CN2CCN(S(=O)(=O)c3c(C)cc(C)cc3C)CC2)cc1 (stereo not drawn)	TRPC4 PAM 22
Cc1ccc(C)c(NS(=O)(=O)c2c(C)nn(C)c2C)c1	none
O=C(c1ccc(COc2ccccc2Br)o1)N1CCCCCC1	none
CC(C)(c1ccccc1)c1ccc(OCC(O)CN2CCCC2)cc1 (stereo not drawn)	Kir21 inh -5.3
COc1cc(CNCc2ccc(SC)cc2)cc(OC)c1	Kir21 inh -5.2
Nc1c2c(nc3sc4c(c13)CCCCC4)CCCCC2	TRPC4 inh -5
CN(C)CCOC(=O)C12CC3(C)CC(C)(CC(C)(C3)C1)C2	TRPC4 agonist 46
Cc1ccc(-n2c(C)cc(C)c(C#N)c2=O)cc1Cl	TRPC4 inh -6, TRPC4 agonist 45
COC(=O)[C@@]12CCCCN1[C@H](c1ccc(-c3ccccc3)cc1)[C@@H]1C(=O)N(C)C(=O)[C@@H]12	TRPC4 PAM 18
O=[N+]([O-])c1ccc(C2(O)CN(c3ccccc3)C3=[N+]2CCS3)cc1 (stereo not drawn)	TRPC4 inh -7, TRPC4 agonist 87
CN(CC(=O)NCCCc1ccccc1)Cc1ccc(Br)cc1	none
COc1cc2c(cc1OC)C(C)N(C(=O)c1cc3c(C)cc(C)cc3[nH]1)CC2 (stereo not drawn)	none
C/[N+]([O-])=C\c1cccc(OCCN2CCN(c3ncc(C(F)(F)F)cc3Cl)CC2)c1	TRPC4 PAM 12
COCCCNCCCCOc1c(Cl)cc(C)cc1Br	Kir21 inh -6
COc1c(C)cc(C(=O)C2CCCN(Cc3cccc4nccnc34)C2)cc1C (stereo not drawn)	TRPC4 agonist 110
Cc1noc(NS(=O)(=O)c2ccc(NC(=O)C(F)(F)C(F)(F)C(F)(F)F)cc2)c1C	none
CCc1nc(NC(C)(C)C)c2cnn(-c3ccccc3)c2n1	none
NC(=O)C1=C[C@H](c2ccc(C(F)(F)F)cc2)C[C@H](OCc2ccc(CO)cc2)O1	Kir21 inh -4.8
COc1ccc(CNCCC(c2ccc(OC)cc2)c2ccccc2OC)cc1 (stereo not drawn)	Kir21 inh -11
CCCN(CCC)S(=O)(=O)c1cc2c3c(c1)CCN3C(=O)CC2	none
O=C(COc1ccc(Br)cc1)c1ccc2c(c1)CCCC2	TRPC4 PAM 12
Oc1c(Br)cc(Br)c(/C=N/n2c(-c3ccccc3)n[nH]c2=S)c1Br	TRPC4 PAM 28
O=C(NCCN1CCOCC1)c1cc2sccc2n1Cc1ccc(Cl)cc1	none
O=C1NC(Cc2c[nH]c3ccccc23)C(=O)N1CCOc1ccc(F)cc1 (stereo not drawn)	Kir21 inh -5.3
CCCc1cc(=O)[nH]c(SCC(=O)c2cc(C)n(C3CC3)c2C)n1	Kir21 inh -4.5
Cn1nc(-c2ccc(Cl)cc2)c2cc(C(=O)NCC3CCCO3)sc21 (stereo not drawn)	none
O=[N+]([O-])c1ccc(C2CNC(c3ccccc3)O2)cc1 (stereo not drawn)	TRPC4 PAM 14
COc1ccc(OC)c(NC(=O)CCN2CCN(C/C=C/c3ccccc3)CC2)c1	none
COc1ccc2nc3cc(Cl)ccc3c(Nc3cc(CN4CCCC4)c(O)c(CN4CCCC4)c3)c2n1	TRPC6 inhibitor -6.6
CC(C)Cc1cc(C(=O)N2CCCC(CO)(Cc3ccc(F)cc3F)C2)n[nH]1 (stereo not drawn)	none
CCOc1ccc(S(=O)(=O)N2CCCCC2)c(C)c1C	TRPC4 PAM 14
